The whole screen tested about 330,000 compounds, of which about 1,100 (0.33%) were called active. The full list was thinned out, with actives kept by preference. A number with no mark means an inactive call.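 The calls were made as follows: active = versus positive control, 20 µM dose yields 30% or more activation; inactive = the rest.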

The assay is described as follows: activators of adaptive XBP1 UPR arm, primary screen, cell-based, CHO-XBP1 luciferase reporter, luminescence, uHTS (AID 463104).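 Also: 100% = tunicamycin at 10 µg/mL and 0% = DMSO only wells.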 The following applies: IRE1-XBP1 UPR activation, at 20 µM, active compounds read high, percent of tunicamycin response, DMSO as zero. In outline: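 Signal: luciferase luminescence; Assay system: CHO-XBP1 luciferase reporter cells; Amount: one thousand reporter cells per well; Dosing: 20 µM single concentration, DMSO 1%; Benchmarks: high control tunicamycin 10 µg/mL final, low control DMSO vehicle only; Schedule: 6 h compound exposure at 37 °C, 5% CO2; Evaluation: percent activation relative to tunicamycin reference.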
Consider `COC(=O)C1=C(c2ccccc2)C[C@@H]2CC[C@H]1N2C(=O)NCc1ccco1`, for which the activation is 1.2%.
The result for `COc1cc(Cn2c(N)c(C(=O)NCc3ccco3)c3nc4ccccc4nc32)cc(OC)c1OC` reads 35.8% (active); that for `CCOC(=O)c1c(N)n(Cc2ccccc2)c2nc3ccccc3nc12`, 2.64%.
The result for `CNC(=O)O/N=C(\N)Cc1csc2ccc(Cl)cc12` reads 0.76%; that for `CC(C(=O)Nc1ccc(Cl)cc1Cl)N1CC=C(c2ccccc2)CC1` (stereo not given), -1.2%.

The values are drawn from PubChem BioAssay AID463104 (Sanford-Burnham Center for Chemical Genomics, 2010).
